Data reported in PMC10213863 (Cell Reports Medicine, 2023).

Experiments:
[1] = MHV370 blood exposure during food dosing of NZB/W F1 mice; type: in vivo, mouse
Outline: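 NZB/W F1 mice were fed diet containing test compound at 0.01% or 0.1%, with fresh food every two weeks. Daily food intake per mouse was calculated per cage. Whole-blood drug concentrations were measured by LC-MS/MS.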

[2] = tested on: B cell receptor; assay: B cell receptor-mediated activation in human blood; type: cell-based; details: up to 16 μM; n = 2, data not shown
Outline: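 Heparinized human blood was given a 3-fold serial dilution of test compound, top 16 μM, for 1.5 h at 37°C. B cells were then activated with 50 μg/mL anti-human IgM for 20 min at 37°C. Samples were lysed/fixed and permeabilized, then stained for pAkt([…]) and CD20. Readout was by flow cytometry.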

[3] = molecular target: T1, TLR9 (Homo sapiens, UniProt Q9NR96); assay: Ramos Blue reporter B cell line, ODN2006 stimulation; type: cell-based; details: Ramos cells
T1 sequence (Q9NR96 26-1032): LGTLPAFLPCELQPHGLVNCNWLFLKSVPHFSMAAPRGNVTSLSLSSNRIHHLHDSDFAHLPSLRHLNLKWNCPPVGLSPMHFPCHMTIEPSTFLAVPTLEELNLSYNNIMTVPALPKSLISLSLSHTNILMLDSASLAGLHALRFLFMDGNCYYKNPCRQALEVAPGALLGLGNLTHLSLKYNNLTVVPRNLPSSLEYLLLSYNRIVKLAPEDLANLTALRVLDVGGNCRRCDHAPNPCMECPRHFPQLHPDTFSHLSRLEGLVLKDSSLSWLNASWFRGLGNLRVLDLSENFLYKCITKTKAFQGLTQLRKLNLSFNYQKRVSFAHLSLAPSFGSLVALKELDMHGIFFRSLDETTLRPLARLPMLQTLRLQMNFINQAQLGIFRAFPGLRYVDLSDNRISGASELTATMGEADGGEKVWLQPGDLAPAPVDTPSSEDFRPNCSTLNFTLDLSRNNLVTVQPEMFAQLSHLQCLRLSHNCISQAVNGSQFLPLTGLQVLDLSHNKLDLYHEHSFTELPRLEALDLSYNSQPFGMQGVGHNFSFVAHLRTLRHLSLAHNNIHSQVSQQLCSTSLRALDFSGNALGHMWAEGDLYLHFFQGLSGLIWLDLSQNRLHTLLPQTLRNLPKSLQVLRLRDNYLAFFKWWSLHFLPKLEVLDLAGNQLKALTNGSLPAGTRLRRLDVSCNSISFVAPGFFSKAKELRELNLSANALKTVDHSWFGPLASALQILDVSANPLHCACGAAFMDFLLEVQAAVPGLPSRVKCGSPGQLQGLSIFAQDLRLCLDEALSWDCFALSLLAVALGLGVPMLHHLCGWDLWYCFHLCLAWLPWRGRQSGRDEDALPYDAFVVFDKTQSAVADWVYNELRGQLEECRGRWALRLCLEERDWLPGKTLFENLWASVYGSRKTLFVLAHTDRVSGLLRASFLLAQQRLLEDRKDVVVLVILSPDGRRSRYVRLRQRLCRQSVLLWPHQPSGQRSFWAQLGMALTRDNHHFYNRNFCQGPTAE
Outline: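 Ramos Blue B reporter cells were pre-treated 30 min at 37°C, 5% CO2 with increasing concentrations of test compound or 0.25% v/v DMSO. They were then stimulated with the respective agonist, and reporter activity was read.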

[4] = molecular target: TLR4 (Homo sapiens, UniProt O00206); assay: Human whole blood assay, LPS-TNF; type: cell-based
Outline: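 Fresh human blood or 129/Sv mouse blood was taken into citrate and diluted 1:1 with RPMI1640. It was pre-incubated 30 min at 37°C, 5% CO2 with increasing concentrations of test compound or 0.25% v/v DMSO (final). Blood was then stimulated with TLR agonists at doses from earlier work, or with R848 (3 μM), and cytokines were quantified. Viability was checked by ATPlite luminescence.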

[5] = molecular target: T2, TLR7 (Mus musculus, UniProt P58681); type: in vivo; details: mice; single oral dose 5 mg/kg
T2 sequence (P58681 27-1050): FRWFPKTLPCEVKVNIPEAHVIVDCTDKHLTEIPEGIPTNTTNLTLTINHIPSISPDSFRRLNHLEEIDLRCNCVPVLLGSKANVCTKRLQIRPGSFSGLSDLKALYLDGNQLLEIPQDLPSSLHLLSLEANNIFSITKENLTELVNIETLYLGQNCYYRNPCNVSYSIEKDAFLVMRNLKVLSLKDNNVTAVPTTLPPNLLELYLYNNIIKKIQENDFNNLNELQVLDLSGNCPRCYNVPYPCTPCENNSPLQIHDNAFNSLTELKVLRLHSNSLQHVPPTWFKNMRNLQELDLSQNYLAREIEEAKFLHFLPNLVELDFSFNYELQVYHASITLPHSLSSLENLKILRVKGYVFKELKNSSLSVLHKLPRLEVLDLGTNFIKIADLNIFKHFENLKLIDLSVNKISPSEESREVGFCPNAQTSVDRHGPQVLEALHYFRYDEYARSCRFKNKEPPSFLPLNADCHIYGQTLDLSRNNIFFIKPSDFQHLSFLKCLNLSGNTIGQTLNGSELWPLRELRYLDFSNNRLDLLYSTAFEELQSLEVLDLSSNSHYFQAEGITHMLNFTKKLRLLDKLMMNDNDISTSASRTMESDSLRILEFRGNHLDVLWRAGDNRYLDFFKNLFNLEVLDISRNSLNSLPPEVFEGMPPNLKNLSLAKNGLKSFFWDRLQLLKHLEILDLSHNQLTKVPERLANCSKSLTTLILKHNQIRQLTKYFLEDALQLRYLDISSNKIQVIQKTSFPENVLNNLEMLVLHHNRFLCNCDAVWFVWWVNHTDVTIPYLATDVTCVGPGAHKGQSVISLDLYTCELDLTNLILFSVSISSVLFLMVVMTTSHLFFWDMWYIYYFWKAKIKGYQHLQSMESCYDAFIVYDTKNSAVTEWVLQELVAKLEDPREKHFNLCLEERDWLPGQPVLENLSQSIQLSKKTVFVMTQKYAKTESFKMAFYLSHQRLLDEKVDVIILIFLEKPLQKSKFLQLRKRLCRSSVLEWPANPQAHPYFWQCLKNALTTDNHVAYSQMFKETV

Sequence of TLR4 (O00206 24-839): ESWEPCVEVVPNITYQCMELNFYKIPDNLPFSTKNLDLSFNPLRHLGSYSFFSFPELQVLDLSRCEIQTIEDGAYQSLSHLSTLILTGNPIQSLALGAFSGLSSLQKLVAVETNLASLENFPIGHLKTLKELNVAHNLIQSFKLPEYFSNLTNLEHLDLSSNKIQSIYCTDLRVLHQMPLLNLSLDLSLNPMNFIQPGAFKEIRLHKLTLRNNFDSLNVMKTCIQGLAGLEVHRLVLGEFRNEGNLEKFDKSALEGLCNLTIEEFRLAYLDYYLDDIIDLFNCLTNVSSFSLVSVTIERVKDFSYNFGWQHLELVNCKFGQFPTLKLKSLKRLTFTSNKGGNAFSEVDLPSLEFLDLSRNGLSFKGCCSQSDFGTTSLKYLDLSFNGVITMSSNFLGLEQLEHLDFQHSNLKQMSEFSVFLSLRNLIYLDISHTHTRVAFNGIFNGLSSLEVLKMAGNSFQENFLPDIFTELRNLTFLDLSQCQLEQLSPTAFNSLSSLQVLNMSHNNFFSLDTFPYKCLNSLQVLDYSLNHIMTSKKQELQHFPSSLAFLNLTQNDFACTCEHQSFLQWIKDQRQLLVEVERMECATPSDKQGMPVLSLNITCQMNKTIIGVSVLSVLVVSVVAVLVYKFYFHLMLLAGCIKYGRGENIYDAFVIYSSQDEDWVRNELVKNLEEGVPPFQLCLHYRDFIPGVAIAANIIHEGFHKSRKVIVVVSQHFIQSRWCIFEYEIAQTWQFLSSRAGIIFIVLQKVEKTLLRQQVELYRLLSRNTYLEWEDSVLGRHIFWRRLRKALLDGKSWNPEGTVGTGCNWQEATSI
Sequence of TLR4 (Q9Y6Y9 19-160 partner): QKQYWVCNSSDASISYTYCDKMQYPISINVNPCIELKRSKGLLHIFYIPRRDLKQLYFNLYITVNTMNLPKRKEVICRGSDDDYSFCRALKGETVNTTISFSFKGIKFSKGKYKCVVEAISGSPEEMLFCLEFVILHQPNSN

Cc1cc(N2CCc3c(c(C)nn3CC34CCC(NC(=O)[C@@H]5COCCN5)(CC3)CC4)C2)c2cnn(C)c2n1 [MHV370, (S)-N-(4-((5-(1,6-dimethyl-1H-pyrazolo[3,4-b]pyridin-4-yl)-3-methyl-4,5,6,7-tetrahydro-1H-pyrazolo[4,3-c]pyridin-1-yl)methyl)bicyclo[2.2.2]octan-1-yl)morpholine-3-carboxamide]
exposure level in blood ([1]; 0.01% MHV370 in food): 55 nM
exposure level in blood ([1]; 0.1% MHV370 in food): 1424 nM
activation of B cell responses via the B cell receptor [2]: unaffected
inhibitory activity against endosomal TLR9 [3]: no or very limited inhibitory activity
activity following TLR4 activation [4]: inactive
CD69 expression on B cells, ex vivo R848 stimulation of blood [5]: marked inhibition of CD69 expression over a period of 8 h
